Data set [1] has as its target T1, Tyrosine-protein phosphatase non-receptor type 1 (Homo sapiens) (UniProt P18031).
T1 sequence (whole entry): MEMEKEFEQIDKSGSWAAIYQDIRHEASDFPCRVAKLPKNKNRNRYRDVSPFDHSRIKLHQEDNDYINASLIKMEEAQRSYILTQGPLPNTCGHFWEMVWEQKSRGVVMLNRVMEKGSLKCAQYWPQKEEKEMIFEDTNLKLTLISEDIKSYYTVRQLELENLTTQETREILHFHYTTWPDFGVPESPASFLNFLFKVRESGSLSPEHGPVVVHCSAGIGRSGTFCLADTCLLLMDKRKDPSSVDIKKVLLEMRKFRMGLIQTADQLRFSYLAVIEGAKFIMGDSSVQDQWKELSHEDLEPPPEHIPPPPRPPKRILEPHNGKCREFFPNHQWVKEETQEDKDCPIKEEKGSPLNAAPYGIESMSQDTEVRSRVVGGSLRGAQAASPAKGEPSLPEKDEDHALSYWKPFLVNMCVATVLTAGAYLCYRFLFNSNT
The conditions noted are these: at 20 µg/mL.

The target of data set [2] is T1, Tyrosine-protein phosphatase non-receptor type 1 (Homo sapiens). The conditions noted are these: at 5 µg/mL.
Data set [3] addresses T2, Tyrosine-protein phosphatase non-receptor type 1 (Homo sapiens, UniProt P18031).
T2 sequence (P18031 whole entry): T1 sequence (whole entry)
The data set can be described thus: Inhibition of human recombinant GST-tagged PTP1B using para-nitrophenyl phosphate as substrate after 2 mins.

Data set [4] deals with Mus musculus. The data set can be described thus: Toxicity in C57BL/KsJ db/db mouse assessed as mortality at 25 to 50 mg/kg, po administered for 6 weeks. Also noted: dose 25-50 mg/kg, route oral. Type of data set: organism-based. The conditions noted are these: in vivo, 1008 h.
The subject of data set [5] is Mus musculus. In words: Antidyslipidemic activity in C57BL/KsJ db/db mouse assessed as reduction of total cholesterol level in blood at 50 mg/kg, po administered for 6 weeks (reference value: 3.3 +/- 0.5 mmol/l). Type of data set: functional.
Data set [6] relates to Mus musculus. In words: […] activity in C57BL/KsJ db/db mouse assessed as reduction of glycated serum protein level in blood at 50 mg/kg, po administered for 6 weeks (reference value: 1.62 +/- 0.27 mmol/l). It counts as functional. The essentials:
(§1)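 db/db mice (C57BL/KsJ, 6-8 weeks, n = 10/group) given compound orally once daily for six weeks in 0.5% CMC-Na with 2% tween-80. Vehicle model group; db/dm mice as controls. At the end, overnight fast, then dosing; eyeball blood taken 1 h later into heparin tubes. HbA1c read by reagent kit. GSP measured in plasma by fructosamine method. Mean ± s.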

In data set [7] the test system is Mus musculus. The data set can be described thus: Antidyslipidemic activity in C57BL/KsJ db/db mouse assessed as reduction of triglycerides level in blood at 25 mg/kg, po administered for 6 weeks measured on 2nd week (reference value: 1.08 +/- 0.07 mmol/l). Type of data set: functional.
Data set [8] relates to Mus musculus. The data set can be described thus: Antidiabetic activity in C57BL/KsJ db/db mouse assessed as reduction of food and water intake at 25 to 50 mg/kg, po administered for 6 weeks. It counts as functional, organism-based. The gist of the method: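 db/db mice (C57BL/KsJ, 6-8 weeks), n = 10 per group, dosed orally once daily for six weeks as a suspension in 0.5% CMC-Na plus 2% tween-80. Vehicle model group; db/dm mice as non-diabetic controls. Food intake recorded weekly.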

In data set [9] the test system is Mus musculus. In words: Antidiabetic activity in C57BL/KsJ db/db mouse assessed as reduction of blood glucose level at 25 mg/kg, po administered for 6 weeks measured on 3rd week. Type of data set: functional. Also noted: scale not given: the % may be the effect or the level left. The gist of the method:
(§2)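 C57BL/KsJ db/db mice, 6-8 weeks old, one-week adaptation, n = 10 per group, chow and water ad libitum. Compound suspended in 0.5% CMC-Na with 2% tween-80, given orally once daily for six weeks (about 0.2 mL/20 g). Vehicle-treated db/db model group. Blood glucose read weekly by glucometer.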

In data set [10] the test system is Mus musculus. The data set can be described thus: Antidyslipidemic activity in C57BL/KsJ db/db mouse assessed as reduction of triglycerides level in blood at 50 mg/kg, po administered for 6 weeks (reference value: 1.05 +/- 0.11 mmol/l). Type of data set: functional.
Data set [11] concerns Mus musculus. The data set can be described thus: Antidyslipidemic activity in C57BL/KsJ db/db mouse assessed as reduction of total cholesterol level in blood at 50 mg/kg, po administered for 6 weeks measured on 2nd week (reference value: 3.5 +/- 0.2 mmol/l). Type of data set: functional.
Data set [12] relates to Mus musculus. The data set can be described thus: Antidiabetic activity in C57BL/KsJ db/db mouse assessed as reduction of blood glucose level at 50 mg/kg, po administered for 6 weeks measured on 3rd week. It counts as functional. Also noted: scale not given: the % may be the effect or the level left. The essentials: as §2
Data set [13] relates to Mus musculus. The data set can be described thus: Toxicity in C57BL/KsJ db/db mouse assessed as change in body weight at 25 to 50 mg/kg, po administered for 6 weeks. Type of data set: organism-based. Also noted: dose 25-50 mg/kg, route oral. The conditions noted are these: in vivo, 1008 h.
In data set [14] the test system is Mus musculus. The data set can be described thus: Antidyslipidemic activity in C57BL/KsJ db/db mouse assessed as reduction of triglycerides level in blood at 50 mg/kg, po administered for 6 weeks measured on 2nd week (reference value: 1.08 +/- 0.07 mmol/l). It counts as functional.
For data set [15], the system named is Mus musculus. In words: […] activity in C57BL/KsJ db/db mouse assessed as reduction of HbA1c level in blood at 25 mg/kg, po administered for 6 weeks (reference value: 2.65 +/- 0.40%). It counts as functional. On the set-up: scale not given: the % may be the effect or the level left. The essentials:
as §1

Data set [16] relates to Mus musculus. The data set can be described thus: Antidyslipidemic activity in po dosed C57BL/KsJ db/db mouse assessed as reduction of total cholesterol level in blood administered for 6 weeks. Type of data set: functional, organism-based.
Data set [17] concerns Mus musculus. The data set can be described thus: Antidyslipidemic activity in C57BL/KsJ db/db mouse assessed as reduction of triglycerides level in blood at 25 mg/kg, po administered for 6 weeks (reference value: 1.05 +/- 0.11 mmol/l). It counts as functional.
Data set [18] has as its system Mus musculus. In words: […] activity in C57BL/KsJ db/db mouse assessed as reduction of HbA1c level in blood at 50 mg/kg, po administered for 6 weeks (reference value: 2.65 +/- 0.40%). It counts as functional. Also noted: scale not given: the % may be the effect or the level left. The gist of the method:
as §1

The test system of data set [19] is Mus musculus. In words: […] activity in C57BL/KsJ db/db mouse assessed as reduction of glycated serum protein level in blood at 25 mg/kg, po administered for 6 weeks (reference value: 1.62 +/- 0.27 mmol/l). Type of data set: functional. The essentials:
as §1

The test system of data set [20] is Mus musculus. In words: Antidyslipidemic activity in po dosed C57BL/KsJ db/db mouse assessed as reduction of triglycerides level in blood administered for 6 weeks. Type of data set: functional, organism-based.
Data set [21] has as its system Mus musculus. In words: Antidyslipidemic activity in C57BL/KsJ db/db mouse assessed as reduction of total cholesterol level in blood at 25 mg/kg, po administered for 6 weeks (reference value: 3.3 +/- 0.5 mmol/l). It counts as functional.
Data set [22] relates to Mus musculus. In words: Antidyslipidemic activity in C57BL/KsJ db/db mouse assessed as reduction of total cholesterol level in blood at 25 mg/kg, po administered for 6 weeks measured on 2nd week (reference value: 3.5 +/- 0.2 mmol/l). Type of data set: functional.
For data set [23], the system named is Mus musculus. In words: Antidiabetic activity in C57BL/KsJ db/db mouse assessed as reduction of blood glucose level at 50 mg/kg, po administered for 6 weeks. It counts as functional. The gist of the method:
as §2

Data set [24] deals with Mus musculus. The data set can be described thus: Antidiabetic activity in C57BL/KsJ db/db mouse assessed as reduction of blood glucose level at 50 mg/kg, po administered for 6 weeks measured on first week. It counts as functional. The essentials: as §2

Activity calls are given as the source filed them. The rule behind the calls is not given here.

As for `COC(=O)c1cc(OC)c(OC)c(Br)c1C(=O)c1cc(OC)c(OC)c(Br)c1Br`, the inhibition in data set [1] was determined as 55.3%; in data set [2], 23.8%.
Turning to `COc1cc(Cc2c(CO)cc(OC)c(OC)c2Br)c(Br)c(Br)c1OC`, the values for the inhibition in data set [1] and in data set [2] were 74.9% and 29.1%, respectively.
The compound `COc1cc(C(=O)c2c(C)cc(OC)c(OC)c2Br)c(Br)c(Br)c1OC` yielded an inhibition in [1] of 48.6%.
Turning to `CCOCc1cc(OC)c(OC)c(Br)c1C(=O)c1cc(OC)c(OC)c(Br)c1Br`, the results for the inhibition in [1] and in data set [2] were 73.8% and 17.6%, respectively.
On to `COc1cc(C)c(Cc2c(Br)c(Br)c(OC)c(OC)c2Br)c(Br)c1OC`, for which the inhibition was found to be 72.6% in [1] and 38.2% in data set [2].
Turning to `COc1cc(Cc2c(C)cc(OC)c(OC)c2Br)c(Br)c(Br)c1OC`, the figures for the inhibition in data set [1] and in data set [2] were 87.5% and 43.1%, respectively.
`COc1cc(C(=O)c2c(C)cc(OC)c(OC)c2Br)cc(Br)c1OC`: the inhibition in [1] was 36.7%.
Regarding `Oc1cc(Cc2cc(Br)c(O)c(Br)c2Br)c(Br)c(Br)c1O`, the concentration for half-maximal inhibition (IC50) in data set [3] stood at 2.42 µM.
As to `CCCCOCc1cc(O)c(O)c(Br)c1Cc1cc(O)c(O)c(Br)c1Br`, the inhibition in [1] was determined as 64.6%; in data set [2], 27.2%.
In data set [1], `COc1cc(Cc2c(C)cc(OC)c(OC)c2Br)cc(Br)c1OC` returned an inhibition of 14.5%.
In the case of `Cc1cc(O)c(O)c(Br)c1Cc1cc(O)c(O)c(Br)c1Br`, the inhibition in [1] came out at 53.4%; in data set [2] it was 32.1%.
On the same counts, the results for `COc1c(Br)c(C)c(Cc2c(Br)c(Br)c(OC)c(OC)c2Br)c(Br)c1OC` are 75.3% and 40.1%.
For the compound `CC(C)COCc1cc(O)c(O)c(Br)c1Cc1cc(O)c(O)c(Br)c1Br`, the Activity entry in data set [4] was “Non-toxic”; in [5], 9.1 mmol/L; in data set [6], 3 mmol/L; in data set [7], 1.16 mmol/L; in data set [9] it was 32.7%; in data set [10], 1.48 mmol/L. Further, the Activity was 7.8 mmol/L in data set [11]; 36.4% in data set [12]; “Toxic” in data set [13]; 1.35 mmol/L in data set [14]; 3.24% in data set [15]; “Dose-dependent effect” in data set [16]. The Activity is 1.41 mmol/L in data set [17]; 3.03% in data set [18]; 3.29 mmol/L in data set [19]; “Dose-dependent effect” in [20]; 8.5 mmol/L in [21]; 7.7 mmol/L in data set [22]. Further, the result in [8] was Active. Moreover, the results for the inhibition in data set [1] and in data set [2] were 96.2% and 48.3%, respectively.
Take `CN(CCOc1ccc(CC2SC(=O)NC2=O)cc1)c1ccccn1` (configuration not stated) [ROSIGLITAZONE]: the Activity in data set [23] amounted to 8 mmol/L; in data set [5] it was 7.7 mmol/L; in data set [6], 2.6 mmol/L; in data set [24], 8.9 mmol/L; in [10], 1.29 mmol/L; in data set [11], 6.5 mmol/L. The Activity in data set [14] stood at 1.06 mmol/L; in [18] it was 2.56%.
For `CCOCc1cc(O)c(O)c(Br)c1Cc1cc(O)c(O)c(Br)c1`, the inhibition in data set [1] was 50.6%; in data set [2], 17.3%.
On the same counts, the results for `COCc1cc(O)c(O)c(Br)c1Cc1cc(O)c(O)c(Br)c1Br` are 51.9% and 25.3%.
Take `COCc1cc(OC)c(OC)c(Br)c1C(=O)c1cc(OC)c(OC)c(Br)c1Br`: the results for the inhibition in data set [1] and in data set [2] were 61.8% and 17.7%, respectively.
Turning to `COc1cc(C2OC(=O)c3cc(OC)c(OC)c(Br)c32)c(Br)c(Br)c1OC` (configuration not stated), in data set [1], the inhibition worked out at 10.6%.
In turn, `COc1cc(C2OCc3cc(OC)c(OC)c(Br)c32)c(Br)c(Br)c1OC` (configuration not stated) had an inhibition in data set [1] of 11.4%.
On the same count and under the same terms, for `COc1ccc(C(=O)c2c(C)cc(OC)c(OC)c2Br)cc1OC` the value was 28.9%; for `COc1cc(C(=O)c2c(C(=O)O)cc(OC)c(OC)c2Br)c(Br)c(Br)c1OC`, 29.9%.
With `CCCOCc1cc(O)c(O)c(Br)c1Cc1cc(O)c(O)c(Br)c1Br`, the inhibition in data set [1] came to 86.2%; in data set [2], 55.7%.
Turning to `COc1cc(Cc2c(CO)cc(OC)c(OC)c2Br)cc(Br)c1OC`, in [1], the inhibition stood at 5.62%.

By inhibition is commonly meant the share of the control response that was lost under treatment. A word on the IC50: it is the concentration that inhibits the measured activity by half.
